Source: publication PMC10166615 (Bioorganic & Medicinal Chemistry, 2023)

Assays:
[1] = Liver microsomes metabolic stability, human; type: in vitro ADME
SARS-CoV-2 = assay: Antiviral activity in Vero E6 cells; type: cell-based; conditions: for antiviral activity relative to nirmatrelvir: EC50 against SARS-CoV-2 compared with nirmatrelvir
[2] = Pharmacokinetics after p.o. and i.v. administration; type: in vivo; conditions: mouse
[3] = Liver microsomes metabolic stability, mouse; type: in vitro ADME
Procedure, shortened: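 Mouse liver microsomes at 0.5 mg/mL final protein in K/Mg buffer. Test compound went from a 10 mM stock in ACN into a 1.5 µM spiking solution containing 0.75 mg/mL microsomes. After 5 min pre-incubation at 37 °C, reactions were started with 6 mM NADPH stock. They were quenched with ACN containing internal standard at 0, 5, 15, 30 and 45 min, then shaken and centrifuged.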

For `CC(C)(C)[C@H](NC(=O)C(F)(F)F)C(=O)N1C[C@@H]2CCC[C@@H]2[C@H]1C(=O)N[C@H](C#N)C[C@@H]1CCNC1=O` [1a, (1S,3aR,6aS)-N-((S)-1-cyano-2-((S)-2-oxopyrrolidin-3-yl)ethyl)-2-((S)-3,3-dimethyl-2-(2,2,2-trifluoroacetamido)butanoyl)octahydrocyclopenta[c]pyrrole-1-carboxamide], the CLint scaled at 1 µM [1] was 22 mL/min/kg, the half-life at 1 µM [1] was 78.9 min and the “metabolic stability (in words)” value [1] was “moderate metabolic stability”. For the same compound, the RNA copy inhibition% (SARS-CoV-2; 1 μM compound, preliminary screening) was 70%, the “antiviral activity relative to nirmatrelvir” value (SARS-CoV-2) was 2 fold and the AUC(0-inf) ([2]; male, plasma, iv, 10 mg/kg) was 2670 ng·h/mL. It also gave an AUC(0-t) ([2]; male, plasma, iv, 10 mg/kg) of 2670 ng·h/mL, an MRT inf ([2]; male, plasma, iv, 10 mg/kg) of 14.4 min and a clearance ([2]; male, plasma, iv, 10 mg/kg) of 69.3 mL/min/kg. For the same compound, the half-life ([2]; male, plasma, iv, 10 mg/kg) was 66 min, the bioavailability ([2]; male, plasma, oral, 20 mg/kg) was 22.8% and the AUC(0-inf) ([2]; male, plasma, po, 20 mg/kg) was 1220 ng·h/mL. It also gave an AUC(0-t) ([2]; male, plasma, po, 20 mg/kg) of 1220 ng·h/mL, a Cmax ([2]; male, plasma, po, 20 mg/kg) of 1310 ng/mL and an MRT inf ([2]; male, plasma, po, 20 mg/kg) of 52.8 min. It also gave a Tmax ([2]; male, plasma, po, 20 mg/kg) of 25.2 min, a half-life ([2]; male, plasma, po, 20 mg/kg) of 60 min and a Vss_obs ([2]; i.v. (10 mg/kg)) of 1.011 L/kg. The CLint scaled at 1 µM [3] was 368 mL/min/kg, the half-life at 1 µM [3] was 14.8 min and the “metabolic stability (in words)” value [3] was “susceptible to metabolic effects”.

In the case of `CC(C)(C)[C@H](NS(=O)(=O)C(F)(F)F)C(=O)N1C[C@H]2[C@@H]([C@H]1C(=O)N[C@H](C#N)C[C@@H]1CCNC1=O)C2(C)C` [2b, (1R,2S,5S)-N-((S)-1-cyano-2-((S)-2-oxopyrrolidin-3-yl)ethyl)-3-((S)-3,3-dimethyl-2-((trifluoromethyl)sulfonamido)butanoyl)-6,6-dimethyl-3-azabicyclo[3.1.0]hexane-2-carboxamide], the CLint scaled at 0.75 h, 1 µM [1] is reported as 2.67 mL/min/kg, the “metabolic stability (in words)” value [1] is reported as “stable” and the “antiviral activity relative to nirmatrelvir” value (SARS-CoV-2) is reported as 4 fold. The clearance ([2]; male, plasma, iv, 10 mg/kg) was 41 mL/min/kg, the CLint scaled at 0.75 h, 1 µM [3] was 55.8 mL/min/kg and the “metabolic stability (in words)” value [3] was “moderate metabolic stability”.

With `CC(C)(C)[C@H](NC(=O)C(F)(F)F)C(=O)N1C[C@H]2[C@@H]([C@H]1C(=O)N[C@H](C#N)C[C@@H]1CCNC1=O)C2(C)C` [Nirmatrelvir, reference compound] the clearance ([2]; male, plasma, iv, 10 mg/kg) was 50.1 mL/min/kg and the CLint scaled at 0.75 h, 1 µM [3] was 1180 mL/min/kg.
